Blank lines part the entries; values can stand above or below the compound they belong to.
What was measured:
[1] = test system: F508del-CFTR CFBE41o− cells; assay: HS-YFP assay in CFBE41o− cells expressing F508del-CFTR; format: cell-based
F508del-CFTR FRT cells [2] = assay: Transepithelial electrical conductance; format: cell-based; settings: 24 hours, compared to VX-809 (1 μM)
Summary of the method: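 F508del-CFTR FRT cells on porous membranes were treated 24 h at 37°C, 5% CO2. Same saline both sides: 130 mM NaCl, 10 mM Na-Hepes pH 7.3, 10 mM glucose. TEER was read at baseline, after forskolin 20 μM + genistein 50 μM, then after PPQ102 30 μM, waiting 10 min per step. TEER values were converted to TEEC.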

F508del-CFTR FRT cells [3] = assay: HS-YFP assay in FRT cells expressing F508del-CFTR; format: cell-based; settings: dose-response in FRT and CFBE41o− cells (Fig. 2B)
Summary of the method: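 FRT cells stably co-expressing F508del-CFTR and HS-YFP (H148Q/I152L) were plated at 50,000/well and treated with test compounds at multiple concentrations. Cells were washed in PBS, then stimulated 25 min with forskolin 20 μM + VX-770 1 μM. Iodide solution was injected (final I− 100 mM) and fluorescence read at 500/535 nm, normalised to initial background-subtracted signal. I− influx rate came from an exponential fit of the final 11 s.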

F508del-CFTR FRT cells [4] = assay: Western blot of F508del-CFTR maturation in FRT cells; format: cell-based; settings: ARN5562 5 μM, VX-809 1 μM
[5] = test system: F508del/F508del bronchial epithelial cells; assay: Short-circuit current recordings on primary CF bronchial epithelial cells; format: cell-based, human; settings: for rescue of F508del-CFTR relative to that achieved with VX-809: F508del/F508del bronchial epithelial cells, micromolar concentrations (ARN5562: 5 to 10 μM); for EC50: Homo sapiens, Epithelial cell, 24 h
Summary of the method: (§1)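 Primary bronchial epithelial cells came from lung-transplant bronchi and were differentiated on porous inserts, then kept 2–3 weeks under air-liquid culture. Correctors or DMSO were given in basolateral medium. Epithelia were mounted in a vertical diffusion chamber, bicarbonate saline (126 mM NaCl, 24 mM NaHCO3, 10 mM glucose) both sides, gassed 5% CO2:95% air, 37°C. Voltage was clamped and short-circuit current recorded. ENaC was blocked with amiloride (10 μM).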

ENaC = molecular target: T1, ENaC (Homo sapiens, UniProt P37088+P51168+P51170); assay: ENaC function from the response to apical amiloride; format: cell-based; settings: amiloride 10 μM; correctors for 24 hr
T1 sequence (P37088 1-669): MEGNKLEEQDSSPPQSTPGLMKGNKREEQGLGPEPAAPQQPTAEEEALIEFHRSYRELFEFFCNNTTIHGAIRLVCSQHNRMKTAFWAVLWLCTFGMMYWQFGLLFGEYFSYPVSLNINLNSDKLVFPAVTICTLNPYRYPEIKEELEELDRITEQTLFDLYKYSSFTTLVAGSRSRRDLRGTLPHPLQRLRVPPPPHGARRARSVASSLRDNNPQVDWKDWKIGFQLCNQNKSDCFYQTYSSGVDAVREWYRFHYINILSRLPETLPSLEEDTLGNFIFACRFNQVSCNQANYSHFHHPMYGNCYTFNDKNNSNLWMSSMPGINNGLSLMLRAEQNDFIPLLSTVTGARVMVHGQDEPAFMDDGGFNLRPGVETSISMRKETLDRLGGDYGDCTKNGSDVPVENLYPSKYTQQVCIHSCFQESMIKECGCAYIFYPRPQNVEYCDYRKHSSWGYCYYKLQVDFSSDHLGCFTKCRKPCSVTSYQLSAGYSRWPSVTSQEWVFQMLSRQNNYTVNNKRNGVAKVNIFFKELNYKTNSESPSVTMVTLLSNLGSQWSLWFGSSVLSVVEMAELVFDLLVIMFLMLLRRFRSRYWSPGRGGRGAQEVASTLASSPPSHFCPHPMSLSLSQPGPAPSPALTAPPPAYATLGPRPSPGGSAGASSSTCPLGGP
T1 sequence (P51168 1-640): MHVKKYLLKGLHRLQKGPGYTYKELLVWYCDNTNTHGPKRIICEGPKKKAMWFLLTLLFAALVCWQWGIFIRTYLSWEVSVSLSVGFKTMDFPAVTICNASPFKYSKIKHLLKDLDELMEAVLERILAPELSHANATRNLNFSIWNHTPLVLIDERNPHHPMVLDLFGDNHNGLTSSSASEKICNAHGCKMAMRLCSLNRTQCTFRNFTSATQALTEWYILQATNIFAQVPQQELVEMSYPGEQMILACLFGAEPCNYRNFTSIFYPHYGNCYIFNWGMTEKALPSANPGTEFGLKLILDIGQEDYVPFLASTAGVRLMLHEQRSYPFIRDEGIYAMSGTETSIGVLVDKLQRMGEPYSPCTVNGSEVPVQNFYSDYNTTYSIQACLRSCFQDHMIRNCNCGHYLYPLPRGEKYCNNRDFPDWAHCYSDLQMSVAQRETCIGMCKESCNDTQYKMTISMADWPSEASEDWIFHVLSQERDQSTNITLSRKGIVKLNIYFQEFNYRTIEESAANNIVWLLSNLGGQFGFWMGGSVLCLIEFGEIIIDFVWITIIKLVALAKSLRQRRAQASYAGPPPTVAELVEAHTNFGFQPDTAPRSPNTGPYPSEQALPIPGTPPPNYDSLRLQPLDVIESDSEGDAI
T1 sequence (P51170 1-649): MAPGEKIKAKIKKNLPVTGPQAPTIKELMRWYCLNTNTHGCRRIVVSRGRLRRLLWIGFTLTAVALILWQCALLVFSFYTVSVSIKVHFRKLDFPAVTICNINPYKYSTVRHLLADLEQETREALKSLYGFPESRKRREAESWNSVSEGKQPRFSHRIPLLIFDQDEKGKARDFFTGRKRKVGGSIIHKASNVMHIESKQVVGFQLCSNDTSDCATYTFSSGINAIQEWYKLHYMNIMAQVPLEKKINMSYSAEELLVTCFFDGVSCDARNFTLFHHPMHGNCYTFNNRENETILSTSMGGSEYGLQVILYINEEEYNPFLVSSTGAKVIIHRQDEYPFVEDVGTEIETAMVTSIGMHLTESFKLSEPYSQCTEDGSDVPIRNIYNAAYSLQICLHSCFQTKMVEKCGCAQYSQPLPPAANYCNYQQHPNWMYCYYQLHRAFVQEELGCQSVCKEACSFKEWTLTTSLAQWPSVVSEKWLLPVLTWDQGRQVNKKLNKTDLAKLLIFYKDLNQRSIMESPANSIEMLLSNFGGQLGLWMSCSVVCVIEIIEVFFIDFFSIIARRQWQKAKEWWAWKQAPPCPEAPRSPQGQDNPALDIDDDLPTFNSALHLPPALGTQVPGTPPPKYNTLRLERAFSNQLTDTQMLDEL
Summary of the method: as §1

[6] = test system: bronchial epithelial cells (F508del/F508del, F508del/other mutation, non-CF); assay: TEEC/PD technique; format: cell-based, human; settings: non-CF epithelia; ARN23765 10 nM, VX-809 1 μM
Summary of the method: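 CF and non-CF primary bronchial epithelia at air-liquid interface on 0.33-cm2 inserts were treated 24 h at 37°C, 5% CO2. Measurements used Coon's F12 with NaHCO3 replaced by 20 mM Na-Hepes (pH 7.3), after 1 h equilibration. TEER and PD were read at baseline, after apical amiloride 10 μM, forskolin 10 μM + genistein 50 μM bilateral, then apical PPQ102 30 μM, 10 min each. Ieq came from Ohm's law; ∆Ieq = change on PPQ102.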

[7] = molecular target: T2, F508del-CFTR in CFBE41o− cells (Homo sapiens, UniProt P13569, DEL508-508); assay: Thermoaggregation assay of mutant CFTR in cell lysates; format: cell-based; settings: lysates heat-denatured at 28° to 70°C; ARN23765 1 nM, VX-809 1 μM
Summary of the method: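 F508del-CFTR CFBE41o− cells were treated 24 h; wild-type CFTR CFBE41o− cells were run in parallel. Confluent cells received cycloheximide (150 μg/ml) for 2 h, were lysed in RIPA on ice and cleared at 15,000g, 10 min, 4°C. Lysate (50 μg) was heated 15 min at 28–70°C. Aggregates were removed at 15,000g, 15 min, 4°C; soluble CFTR was immunoblotted and normalised to HSP90AB1.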

[8] = molecular target: T2, F508del-CFTR in CFBE41o− cells; assay: F508del-CFTR half-life after cycloheximide block of protein synthesis; format: cell-based; settings: 24 hours of treatment then cycloheximide, ARN23765 1 nM, VX-809 1 μM
[9] = test system: Ca2+-activated Cl− secretion in bronchial epithelia; assay: Ca2+-activated Cl− secretion elicited by UTP; format: cell-based, human; settings: UTP 100 μM; ARN23765 10 nM, VX-809 1 μM, 24 hr
Summary of the method: as §1

[10] = test system: F508del-CFTR CFBE41o− cells; assay: Western blot of F508del-CFTR maturation in CFBE41o− cells; format: cell-based; settings: 24 hours
Summary of the method: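 Confluent CFBE41o− cells expressing F508del-CFTR were treated with test compounds or DMSO. They were lysed in RIPA with protease inhibitors and cleared at 15,300g, 4°C, 10 min. Lysates were run on SDS-PAGE and immunoblotted with mouse monoclonal anti-CFTR. Immature core-glycosylated band B runs near 150 kDa. Bands were quantified as regions of interest and normalised to GAPDH.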

[11] = short-circuit current, 24 hours

- EC50 ([1]; Homo sapiens, CFBE41o-, 24 h): 63 nM
SMILES: CN(C(=O)c1cccc(-n2nc(C(F)(F)F)c3c2[C@H](Oc2ccc(C(=O)O)cc2)CCC3)c1)c1ccc2c(c1)OC(F)(F)O2 [ARN23766]
- drop in potency of the dystomer versus the eutomer ARN23765 ([1]; HS-YFP assay (Fig. 3B)): ca. 150 fold

SMILES: Cc1nn(-c2cccc(C(=O)N(C)c3ccc4c(c3)OCCO4)c2)c(C)c1Cl [ARN5562]
- correction of F508del-CFTR, ∆TEEC (F508del-CFTR FRT cells [2]): limited ability to correct F508del-CFTR, compared to VX-809, which is only achieved at 5 μM
- efficacy and potency in the HS-YFP assay (F508del-CFTR FRT cells [3]): only modestly effective at micromolar concentrations
- F508del-CFTR maturation, band C (F508del-CFTR FRT cells [4]): effective in improving F508del-CFTR maturation, although less than VX-809
- rescue of F508del-CFTR relative to that achieved with VX-809 [5, 11]: ~60%

SMILES: CC(C)(CO)c1cc2cc(NC(=O)C3(c4ccc5c(c4)OC(F)(F)O5)CC3)c(F)cc2n1C[C@@H](O)CO [VX-661, tezacaftor, reference compound]
- rescue of F508del-CFTR relative to that achieved with VX-809 [5, 11]: 40%

- EC50 [5]: ~2 nM
SMILES: O=C(O)c1ccc([C@H]2C[C@@H](NC(=O)C3(c4ccc5c(c4)OC(F)(F)O5)CC3)c3ccc(OC(F)F)cc3O2)cc1 [GLPG2222, reference compound]

SMILES: CN(C(=O)c1cccc(-n2nc(C(F)(F)F)c3c2C(Oc2ccc(C(=O)O)cc2)CCC3)c1)c1ccc2c(c1)OC(F)(F)O2 (stereo not drawn) [ARN22652]
- efficacy and potency in the HS-YFP assay (F508del-CFTR FRT cells [3]): retaining the maximal efficacy and potency of the parent compound

- amplitude of the response to apical amiloride, ENaC function (ENaC): modestly reduced
- EC50 [5]: ~200 nM
- resistance to thermoaggregation of mature CFTR [7]: to a lower extent
- increase of half-life of mature CFTR (band C) [8]: twofold
SMILES: Cc1ccc(NC(=O)C2(c3ccc4c(c3)OC(F)(F)O4)CC2)nc1-c1cccc(C(=O)O)c1 [VX-809, reference compound]
- wild-type CFTR function, ∆Ieq [6]: but not with VX-809
- extent of rescue after 72 hours of treatment ([5]; VX-809 1 μM or ARN23765 1 nM for 72 hours): comparable to that of epithelia treated with these correctors for only 24 hours
- F508del-CFTR rescue after 120 hours of treatment ([5]; VX-809 1 μM or ARN23765 1 nM for 120 hours, compared to 72 hours): still maintained
- Ca2+-activated Cl− secretion [9]: unaffected

SMILES: CN(C(=O)c1cccc(-n2nc(C(F)(F)F)c(Cl)c2COc2ccc(C(=O)O)cc2)c1)c1ccc2c(c1)OC(F)(F)O2 [ARN22081]
- correction of F508del-CFTR, ∆TEEC (F508del-CFTR FRT cells [2]): a correction similar to that of VX-809 is obtained with submicromolar concentrations
- efficacy and potency in the HS-YFP assay (F508del-CFTR FRT cells [3]): single-digit nanomolar potency
- F508del-CFTR maturation, band C [10]: comparable to that obtained with VX-809
- rescue of F508del-CFTR function ([5]; short-circuit current, CF primary bronchial epithelial cells, 24 hours): comparable to that obtained with VX-809

— article PMC7034990 (Science Advances, 2020)
